Experimental data reported in ChEMBL document CHEMBL3588801, “Thiosemicarbazones as Aedes aegypti larvicidal” (Eur J Med Chem, 2015).
In brackets after ≈: the same amount, converted by molar mass. Several values for one entry are separate records, joined by “and”; a condition that tells them apart may be missing. Identical values can stand only once.

Tests used:
Aedes aegypti [1] = assay: Larvicidal activity against Aedes aegypti L4 stage larvae assessed as induction of larval mortality incubated for 48 hrs; type: functional; settings: for LC50: Aedes aegypti, 48 h
Summary of the method: (§1)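 Adapted WHO larval test. Compound solubilized with Tween 80 co-solvent in distilled water as stock, then diluted. Fourth-instar A. aegypti larvae, 20 per beaker, in 20 mL test solution; four replicates per concentration, plus a compound-free negative control. Mortality scored after 48 h at 28 ± 2 °C, 70 ± 10 relative humidity (dead = no response to stimulus or failure to surface). LC50 from probit analysis.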

[2] = Cytotoxicity against BALB/c mouse splenocytes assessed as reduction in cell viability incubated for 24 hrs by beta-radiation counting based [3H]-thymidine incorporation assay; design: species or system Splenocyte
Summary of the method: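 BALB/c mouse splenocytes seeded at 6 × 10^5 cells/well in RPMI-1640 with 10% FBS and gentamycin; compound added in DMSO at six concentrations (1, 5, 10, 25, 50, 100) in triplicate; 24 h at 37 °C, 5% CO2; then 3H-thymidine pulse and beta counting. Viability as % incorporation versus solvent-only cells; saponin positive control; highest non-toxic concentration estimated.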

[3] = Lipophilicity log P of the compound; type: physicochemical; settings: octanol/water
Summary of the method: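 Calculated rather than measured, alongside the B3LYP/6-311++G(d,p) dipole moment.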

Aedes aegypti [4] = assay: Larvicidal activity against Aedes aegypti; type: functional; summary of the method: as §1
[5] = target: T1, Sterol carrier protein 2 (Aedes aegypti) (UniProt Q86PR3); assay: (§2) Inhibition of NBD-cholesterol binding to recombinant Aedes aegypti SCP-2 protein by fluorescence based assay
T1 sequence (whole entry): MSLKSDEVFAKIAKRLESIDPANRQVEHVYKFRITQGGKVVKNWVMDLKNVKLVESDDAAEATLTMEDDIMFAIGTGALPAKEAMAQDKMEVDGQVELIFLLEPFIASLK
Summary of the method: (§3)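 Competition assay with purified recombinant AeSCP-2, NBD-cholesterol and compound at increasing concentrations, read as fluorescence intensity. Separate NBD-cholesterol plus compound wells served as background where the compound interfered with fluorescence. Net signal is NBD-cholesterol/SCP-2/compound fluorescence minus that background, plotted as dose-response.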

Sterol carrier protein 2 = target: T2, Sterol carrier protein 2 (Aedes aegypti, UniProt Q86PR3); assay: as §2; summary of the method: as §3
T2 sequence (Q86PR3 whole entry): T1 sequence (whole entry)

| SMILES | log(1/LC50) (Aedes aegypti [1]) | LC50 (Aedes aegypti [1]) | MNTC at 24 h [2] | logP [3] | LC50 (Aedes aegypti [4]) | inhibition [5] | EC50 (Sterol carrier protein 2) |
| --- | --- | --- | --- | --- | --- | --- | --- |
| NC(=S)N/N=C/c1ccc(F)cc1 | 3.507 | 61.3 µg/mL and 311 µM | 25.4 µM | 2.18 | – | – | – |
| NC(=S)N/N=C/c1ccc(Cl)cc1 | 3.873 | 28.8 µg/mL and 135 µM | 23.3 µM | 2.63 | – | – | – |
| NC(=S)N/N=C/COc1cccc(Cl)c1Cl | 4.154 | 19.5 µg/mL and 70.1 µM | 17.9 µM | 3.3 | – | – | – |
| CCCCC/C=C/C=C/C(=O)NCC(C)C [PELLITORIN] | – | – | – | – | 0.92 µg/mL (≈ 4.12 µM) | – | – |
| CC(C)CNC(=O)/C=C/C=C/CC/C=C/c1ccc2c(c1)OCO2 [RETROFRACTAMIDE A] | – | – | – | – | 0.04 µg/mL (≈ 0.122 µM) | – | – |
| NC(=S)N/N=C/COc1cccc(Cl)c1 | 3.542 | 70 µg/mL and 287 µM | 103 µM | 2.65 | – | – | – |
| NC(=S)N/N=C/COc1ccccc1 | 3.268 | 113 µg/mL and 538 µM | 119 µM | 2.01 | – | – | – |
| C/C(=N\NC(N)=S)C(C)Oc1ccc(Cl)c(Cl)c1 (stereo not drawn) | – | 3.95 µM | – | 4.87 | – | – | – |
| CC(C)CNC(=O)/C=C/C=C/CCCCCC/C=C/c1ccc2c(c1)OCO2 [GUINEENSINE] | – | – | – | – | 0.89 µg/mL (≈ 2.32 µM) | – | – |
| NC(=S)N/N=C/COc1ccc(Br)cc1 | 4.036 | 26.5 µg/mL and 92 µM | > 347 µM | 2.9 | – | – | – |
| NC(=S)N/N=C/COc1ccc(Cl)c(Cl)c1 | 4.68 | 5.8 µg/mL and 20.9 µM | 89.8 µM | 3.3 | – | – | – |
| NC(=S)N/N=C/c1cccc(/C=N/NC(N)=S)c1 | – | > 200 µg/mL | – | – | – | – | – |
| NC(=S)N/N=C/C=C/c1ccccc1 | 3.86 | 28.4 µg/mL and 138 µM | < 4.87 µM | – | – | – | – |
| CC(C)CNC(=O)/C=C/C=C/CCCC/C=C/c1ccc2c(c1)OCO2 [RETROFRACTAMIDE B] | – | – | – | – | 0.1 µg/mL (≈ 0.281 µM) | – | – |
| NC(=S)N/N=C/c1ccc(O)cc1 | – | – | 5.12 µM | – | – | Dose-dependent effect | 5 µM |
| N/C(S)=N/N=C/c1ccc(Cl)c(Cl)c1 | 4.157 | 17.3 µg/mL and 69.7 µM | 20.2 µM | 3.27 | – | – | – |
| COc1ccc(OC/C=N/NC(N)=S)cc1 | 3.298 | 120 µg/mL and 503 µM | 20.9 µM | 2.09 | – | Dose-dependent effect | 0.6 µM |
| NC(=O)N/N=C/c1ccc(Cl)c(Cl)c1 | – | > 200 µg/mL and > 862 µM | > 431 µM | – | – | – | – |
| NC(=S)N/N=C/c1ccc(Br)cc1 | 3.91 | 31.7 µg/mL and 123 µM | < 3.87 µM | 2.87 | – | – | – |
| NC(=O)N/N=C/c1ccc(F)cc1 | – | > 200 µg/mL and > 1.1 mM | > 55.1 µM | – | – | – | – |
| NC(=S)N/N=C/COc1ccc(Cl)cc1 | 4.046 | 21.9 µg/mL and 89.9 µM | 103 µM | 2.65 | – | – | – |
